Published values of several laboratories.
≈ marks a conversion by molar mass, not a printed value.

Compound	organism	assay	test system	conditions	measurement	value
COc1cccc(OC)c1C(=O)N[C@@H]1C(=O)N2[C@@H]1SC(C)(C)[C@@H]2C(=O)O	Acinetobacter baumannii	microbial growth, broth dilution	ATCC19606	drug-resistant strain	MIC	> 256 µg/mL
COC(=O)c1cc(-c2cccc(NC(=O)Nc3cccc(F)c3)c2)on1	Acinetobacter baumannii	microbial growth, broth dilution	BAA1605	–	MIC	> 64 µg/mL
CC(C)(CO)C(=O)SCCOP(=O)(NCc1ccccc1)OC[C@H]1O[C@@H](n2cnc3c(=O)[nH]c(N)nc32)[C@](C)(O)[C@@H]1O (mixture of isomers)	Hepatitis C virus	viral replication, inhibitor	Huh-7, GETYPE1	replicon	EC90	900 nM
C=C1CC[C@H](O)C/C1=C/C=C1\CCC[C@]2(C)[C@@H]([C@H](C)/C=C/[C@H](C)C(C)C)CC[C@@H]12	Hepatitis C virus	viral replication, inhibitor, luciferase	GETYPE2A	72 h, replicon	EC50	14.2 µM
Cc1c(NN=C(C#N)C2=NC(=O)CS2)c(=O)n(-c2ccccc2)n1C	Acinetobacter baumannii	microbial growth, well diffusion	–	100000 µg/mL	inhibition zone	27 mm
COc1nc(N)nc2c1ncn2[C@@H]1O[C@H](COP(=O)(N[C@@H](C)C(=O)OCC(C)(C)C)Oc2cccc3ccccc23)[C@@H](O)[C@@]1(C)O (stereo partly drawn)	Hepatitis C virus	viral replication, inhibitor	GETYPE1A	96 h, replicon	EC90	4 nM
C=C[C@@H]1C[C@]1(NC(=O)[C@@H]1C[C@@H]2CN1C(=O)[C@H](C(C)(C)C)NC(=O)O[C@@H]1C[C@H]1CCCCCc1nc3ccc(OC)cc3nc1O2)C(=O)NS(=O)(=O)C1CC1	Hepatitis C virus	viral replication, inhibitor, luciferase	Huh-7, GETYPE1B	96 h, replicon	IC50	46.6 nM
COC(=O)c1cc(-c2cccc(NC(=O)Nc3cccc(Cl)c3Cl)c2)on1	Acinetobacter baumannii	microbial growth, broth dilution	BAA1605	–	MIC	> 64 µg/mL
C[n+]1c(/C=C/c2c[nH]c3ccccc23)cc(/C=C2\Sc3ccccc3N2CCCN2CCOCC2)c2ccccc21.[I-]	Acinetobacter baumannii	microbial growth, broth dilution	ATCC19606	drug-resistant strain	MIC	> 64 µg/mL
C=C1/C(=C\C=C2/CCC[C@]3(C)[C@@H]([C@H](C)CCCC(C)(C)O)CC[C@@H]23)C[C@@H](O)C[C@@H]1O	Hepatitis C virus	viral replication, inhibitor, luciferase	GETYPE2A	5 days, replicon	EC50	4.71 µM
COC(=O)c1cc(-c2cccc(NC(=S)Nc3ccc(C)cc3)c2)on1	Acinetobacter baumannii	microbial growth, broth dilution	BAA1605	–	MIC	> 64 µg/mL
CC1CCCC2(C1)SC(C)C(=O)N2NC(=O)c1[nH]c2ccc(Cl)cc2c1-c1ccccc1 (stereo not drawn)	Enterovirus B	viral replication, inhibitor	Vero, B4	–	EC50	> 100 µM
COC(=O)c1cc(-c2cccc(NC(=O)Nc3ccc(F)c(F)c3)c2)on1	Acinetobacter baumannii	microbial growth, broth dilution	BAA1605	–	MIC	> 64 µg/mL
NC(=O)c1ncn([C@@H]2O[C@H](CO)[C@@H](O)[C@H]2O)n1	Enterovirus B	viral replication, inhibitor	Vero, B4	–	EC50	> 250 µM
COC(=O)c1cc(-c2cccc(NC(=S)Nc3ccc(OC)cc3)c2)on1	Acinetobacter baumannii	microbial growth, broth dilution	BAA1605	–	MIC	> 64 µg/mL
CC1CC(C)(C)CC2(C1)SCC(=O)N2NC(=O)c1[nH]c2ccc(Cl)cc2c1-c1ccccc1 (stereo not drawn)	Enterovirus B	viral replication, inhibitor	Vero, B4	–	EC50	> 100 µM
CCCCCCNC(=S)Nc1cccc(-c2cc(C(=O)OC)no2)c1	Acinetobacter baumannii	microbial growth, broth dilution	BAA1605	–	MIC	> 64 µg/mL
CC1SC2(CCCCC2)N(NC(=O)c2[nH]c3ccc(Cl)cc3c2-c2ccccc2)C1=O (stereo not drawn)	Enterovirus B	viral replication, inhibitor	Vero, B4	–	EC50	> 100 µM
C=C1CC[C@H](O)C/C1=C/C=C1\CCC[C@]2(C)[C@@H]([C@H](C)CCCC(C)C)CC[C@@H]12	Hepatitis C virus	viral replication, inhibitor, luciferase	BM4-5, GETYPE1B	5 days, replicon	EC50	3.8 µM
O=C(NN1C(=O)CSC12CCCCC2)c1[nH]c2ccc(Cl)cc2c1-c1ccccc1	Enterovirus B	viral replication, inhibitor	Vero, B4	–	EC50	> 100 µM
COC(=O)c1cc(-c2cccc(NC(=S)Nc3ccc(F)cc3)c2)on1	Acinetobacter baumannii	microbial growth, broth dilution	BAA1605	–	MIC	> 64 µg/mL
CC1CCC2(CC1)SC(C)C(=O)N2NC(=O)c1[nH]c2ccc(Cl)cc2c1-c1ccccc1 (stereo not drawn)	Enterovirus B	viral replication, inhibitor	Vero, B4	–	EC50	> 100 µM
COC(=O)c1cc(-c2cccc(NC(=O)Nc3ccccc3)c2)on1	Acinetobacter baumannii	microbial growth, broth dilution	BAA1605	–	MIC	> 64 µg/mL
CC(C)(C)C1CCC2(CC1)SCC(=O)N2NC(=O)c1[nH]c2ccc(Cl)cc2c1-c1ccccc1 (stereo not drawn)	Enterovirus B	viral replication, inhibitor	Vero, B4	–	EC50	> 100 µM
CC1(C)S[C@@H]2[C@H](NC(=O)[C@H](N)c3ccccc3)C(=O)N2[C@H]1C(=O)O	Acinetobacter baumannii	microbial growth, broth dilution	ATCC19606	drug-resistant strain	MIC	64 µg/mL (≈ 183 µM)
CC1SC2(CCCC2)N(NC(=O)c2[nH]c3ccc(Cl)cc3c2-c2ccccc2)C1=O (stereo not drawn)	Enterovirus B	viral replication, inhibitor	Vero, B4	–	EC50	> 100 µM
C[n+]1c(/C=C/c2ccc(O)cc2)cc(/C=C2\Sc3ccccc3N2CCCN2CCCC2)c2ccccc21.[I-]	Acinetobacter baumannii	microbial growth, broth dilution	ATCC19606	drug-resistant strain	MIC	> 64 µg/mL
